In ChEMBL document CHEMBL4304745, “On the Process of Discovering Leads That Target the Heparin-Binding Site of Neutrophil Elastase in the Sputum of Cystic Fibrosis Patients” (J Med Chem, 2019):
One block for each molecule: values may come before it. The source made the active and inactive calls. The calls are words filed in the database; no cut-off is given here.

Columns and labels:
Neutrophil elastase = molecular target: T1, Neutrophil elastase (Homo sapiens, UniProt P08246); test: Inhibition of human neutrophil elastase using S1384 as substrate preincubated for 5 mins followed by substrate addition
T1 sequence (P08246 whole entry): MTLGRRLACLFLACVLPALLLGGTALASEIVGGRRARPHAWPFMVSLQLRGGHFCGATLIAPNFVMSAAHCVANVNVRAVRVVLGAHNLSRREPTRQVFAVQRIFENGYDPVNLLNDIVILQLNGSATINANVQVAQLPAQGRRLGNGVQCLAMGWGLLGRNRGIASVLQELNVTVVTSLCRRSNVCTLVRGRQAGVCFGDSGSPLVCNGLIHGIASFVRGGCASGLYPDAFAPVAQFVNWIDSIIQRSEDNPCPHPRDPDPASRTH

Plasma [1] = test: Anticoagulant activity in human plasma assessed as concentration required to double the activated partial thromboplastin time measured after 5 mins; assay type: ADME, cell-free
In short: (§1)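 Clotting times (APTT and PT) measured in human plasma over a range of compound concentrations. The value is the concentration needed to double each clotting time.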

Plasma [2] = test: Anticoagulant activity in human plasma assessed as concentration required to double the prothrombin time measured after 5 mins; assay type: ADME, cell-free; in short: as §1
[3] = molecular target: T2, Neutrophil elastase (Homo sapiens) (UniProt P08246); test: Inhibition of human neutrophil elastase assessed as reduction in elastin-congo red hydrolysis preincubated for 30 mins followed by elastin-congo red addition measured after 48 hrs
T2 sequence (whole entry): T1 sequence (P08246 whole entry)
In short: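 Elastin-congo red hydrolysis by HNE at pH 8. Congo red released by elastin degradation is quantified by absorbance at 497 nm. Run in triplicate; error bars are one standard deviation.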

Plasma [4] = test: Anticoagulant activity in human plasma assessed as effect on activated partial thromboplastin time at 855 uM measured after 5 mins; assay type: ADME, cell-free
In short: (§2)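 APTT and PT recorded in human plasma with compound present at concentrations up to 855 µM. The read-out is the change in clotting time relative to untreated plasma.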

[5] = molecular target: T2, Neutrophil elastase (Homo sapiens); test: Inhibition of neutrophil elastase in cystic fibrosis patient-derived sputum at 2 mM using S1384 as substrate measured after 2 hrs in presence of DNAse1 and 150 mM NaCl; assay type: tissue-based
In short: (§3)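 Sputum from cystic fibrosis patients is cleared of insoluble debris by centrifugation and treated with DNase. HNE activity is then read by chromogenic substrate hydrolysis across increasing compound concentrations, up to about 2 mM.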

Plasminogen = Plasminogen (Homo sapiens, UniProt P00747); test: Inhibition of plasmin (unknown origin) using spectrozyme as substrate preincubated for 5 mins followed by substrate addition
Cathepsin G = molecular target: T3, Cathepsin G (Homo sapiens, UniProt P08311); test: Inhibition of human leukocyte cathepsin G using S7388 as substrate preincubated for 5 mins followed by substrate addition
T3 sequence (P08311 whole entry): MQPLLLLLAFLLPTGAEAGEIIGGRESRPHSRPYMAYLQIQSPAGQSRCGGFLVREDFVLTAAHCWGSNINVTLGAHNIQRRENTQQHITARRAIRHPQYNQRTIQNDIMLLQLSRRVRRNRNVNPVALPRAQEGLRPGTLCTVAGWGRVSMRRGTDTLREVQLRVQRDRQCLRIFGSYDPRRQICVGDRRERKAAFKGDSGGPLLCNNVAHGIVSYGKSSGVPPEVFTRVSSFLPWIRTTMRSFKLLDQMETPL

[6] = molecular target: T2, Neutrophil elastase (Homo sapiens); test: Inhibition of neutrophil elastase in cystic fibrosis patient-derived sputum 2 mM using S1384 as substrate measured after 2 hrs; assay type: tissue-based
Homo sapiens [7] = organism: Homo sapiens; test: Selectivity ratio of IC50 for thrombin (unknown origin) to IC50 for human neutrophil elastase
Coagulation factor XI = Coagulation factor XI (Homo sapiens, UniProt P03951); test: Inhibition of factor 11a (unknown origin) using S-2366 as substrate preincubated for 5 mins followed by substrate addition
[8] = molecular target: T2, Neutrophil elastase (Homo sapiens); test: Mixed type inhibition of human neutrophil elastase assessed as decrease in Vmax for substrate at 1000 uM using varying levels of S1384 as substrate by Michaelis-Menten plot analysis relative to control
[9] = molecular target: T2, Neutrophil elastase (Homo sapiens); test: Inhibition of neutrophil elastase in cystic fibrosis patient-derived sputum up to 250 using S1384 as substrate measured after 2 hrs in presence of DNAse1 and 150 mM NaCl; assay type: tissue-based
Homo sapiens [10] = organism: Homo sapiens; test: Selectivity ratio of IC50 for factor 10a (unknown origin) to IC50 for human neutrophil elastase
Myeloblastin = molecular target: T4, Myeloblastin (Homo sapiens, UniProt P24158); test: Inhibition of human neutrophil proteinase 3 using M4765 as substrate preincubated for 5 mins followed by substrate addition
T4 sequence (P24158 whole entry): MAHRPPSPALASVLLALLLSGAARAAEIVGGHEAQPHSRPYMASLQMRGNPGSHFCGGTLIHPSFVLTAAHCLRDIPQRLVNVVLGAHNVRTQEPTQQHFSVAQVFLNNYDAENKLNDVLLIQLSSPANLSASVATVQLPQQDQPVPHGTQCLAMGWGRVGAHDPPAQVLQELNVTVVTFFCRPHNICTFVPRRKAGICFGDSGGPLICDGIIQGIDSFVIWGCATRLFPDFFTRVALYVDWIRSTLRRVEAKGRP

Homo sapiens [11] = organism: Homo sapiens; test: Selectivity ratio of IC50 for factor 11 (unknown origin) to IC50 for human neutrophil elastase
Prothrombin = Prothrombin (Homo sapiens, UniProt P00734); test: Inhibition of thrombin (unknown origin) using spectrozyme as substrate preincubated for 5 mins followed by substrate addition
[12] = molecular target: T2, Neutrophil elastase (Homo sapiens); test: Inhibition of neutrophil elastase in cystic fibrosis patient-derived sputum at 2 mM using S1384 as substrate measured after 2 hrs in presence of DNAse1 and 400 mM NaCl; assay type: tissue-based; in short: as §3
Homo sapiens [13] = organism: Homo sapiens; test: Selectivity ratio of IC50 for plasmin (unknown origin) to IC50 for human neutrophil elastase
[14] = molecular target: T2, Neutrophil elastase (Homo sapiens); test: Mixed type inhibition of human neutrophil elastase assessed as increase in Km for substrate at 1000 uM using varying levels of S1384 as substrate by Michaelis-Menten plot analysis relative to control
Plasma [15] = test: Anticoagulant activity in human plasma assessed as effect on prothrombin time at 855 uM measured after 5 mins; assay type: ADME, cell-free; in short: as §2
[16] = Solubility of the compound in water; assay type: physicochemical
Coagulation factor X = Coagulation factor X (Homo sapiens, UniProt P00742); test: Inhibition of factor 10a (unknown origin) using spectrozyme as substrate preincubated for 5 mins followed by substrate addition
[17] = molecular target: T2, Neutrophil elastase (Homo sapiens); test: Inhibition of neutrophil elastase in cystic fibrosis patient-derived sputum using S1384 as substrate measured after 2 hrs in presence of DNAse1 and 150 mM NaCl; assay type: tissue-based; in short: as §3
[18] = compound: O=c1cc(-c2ccc(OS(=O)(=O)O)cc2)oc2cc(OS(=O)(=O)O)cc(OCc3cccc(COc4cc(OS(=O)(=O)O)cc5oc(-c6ccc(OS(=O)(=O)O)cc6)cc(=O)c45)n3)c12; test: Mixed type inhibition of human neutrophil elastase assessed as Km for substrate at 1000 uM using varying levels of S1384 as substrate by Michaelis-Menten plot analysis (reference value: 650 +/- 24 uM)
[19] = compound: O=c1cc(-c2ccc(OS(=O)(=O)O)cc2)oc2cc(OS(=O)(=O)O)cc(OCc3cccc(COc4cc(OS(=O)(=O)O)cc5oc(-c6ccc(OS(=O)(=O)O)cc6)cc(=O)c45)n3)c12; test: Mixed type inhibition of human neutrophil elastase assessed as Km for substrate at 250 uM using varying levels of S1384 as substrate by Michaelis-Menten plot analysis (reference value: 650 +/- 24 uM)
[20] = compound: O=c1cc(-c2ccc(OS(=O)(=O)O)cc2)oc2cc(OS(=O)(=O)O)cc(OCc3cccc(COc4cc(OS(=O)(=O)O)cc5oc(-c6ccc(OS(=O)(=O)O)cc6)cc(=O)c45)n3)c12; test: Mixed type inhibition of human neutrophil elastase assessed as Vmax for substrate at 250 uM using varying levels of S1384 as substrate by Michaelis-Menten plot analysis (reference value: 40.1 +/- 0.5 mAU/min)
[21] = compound: O=c1cc(-c2ccc(OS(=O)(=O)O)cc2)oc2cc(OS(=O)(=O)O)cc(OCc3cccc(COc4cc(OS(=O)(=O)O)cc5oc(-c6ccc(OS(=O)(=O)O)cc6)cc(=O)c45)n3)c12; test: Mixed type inhibition of human neutrophil elastase assessed as Km for substrate at 750 uM using varying levels of S1384 as substrate by Michaelis-Menten plot analysis (reference value: 650 +/- 24 uM)
[22] = compound: O=c1cc(-c2ccc(OS(=O)(=O)O)cc2)oc2cc(OS(=O)(=O)O)cc(OCc3cccc(COc4cc(OS(=O)(=O)O)cc5oc(-c6ccc(OS(=O)(=O)O)cc6)cc(=O)c45)n3)c12; test: Mixed type inhibition of human neutrophil elastase assessed as Vmax for substrate at 750 uM using varying levels of S1384 as substrate by Michaelis-Menten plot analysis (reference value: 40.1 +/- 0.5 mAU/min)
[23] = compound: O=c1cc(-c2ccc(OS(=O)(=O)O)cc2)oc2cc(OS(=O)(=O)O)cc(OCc3cccc(COc4cc(OS(=O)(=O)O)cc5oc(-c6ccc(OS(=O)(=O)O)cc6)cc(=O)c45)n3)c12; test: Mixed type inhibition of human neutrophil elastase assessed as Vmax for substrate at 1000 uM using varying levels of S1384 as substrate by Michaelis-Menten plot analysis (reference value: 40.1 +/- 0.5 mAU/min)
[24] = compound: O=c1cc(-c2ccc(OS(=O)(=O)O)cc2)oc2cc(OS(=O)(=O)O)cc(OCc3cccc(COc4cc(OS(=O)(=O)O)cc5oc(-c6ccc(OS(=O)(=O)O)cc6)cc(=O)c45)n3)c12; test: Mixed type inhibition of human neutrophil elastase assessed as Km for substrate at 500 uM using varying levels of S1384 as substrate by Michaelis-Menten plot analysis (reference value: 650 +/- 24 uM)
[25] = compound: O=c1cc(-c2ccc(OS(=O)(=O)O)cc2)oc2cc(OS(=O)(=O)O)cc(OCc3cccc(COc4cc(OS(=O)(=O)O)cc5oc(-c6ccc(OS(=O)(=O)O)cc6)cc(=O)c45)n3)c12; test: Mixed type inhibition of human neutrophil elastase assessed as Vmax for substrate at 500 uM using varying levels of S1384 as substrate by Michaelis-Menten plot analysis (reference value: 40.1 +/- 0.5 mAU/min)

Chain of Plasminogen (P00747 97-580 limits assumed): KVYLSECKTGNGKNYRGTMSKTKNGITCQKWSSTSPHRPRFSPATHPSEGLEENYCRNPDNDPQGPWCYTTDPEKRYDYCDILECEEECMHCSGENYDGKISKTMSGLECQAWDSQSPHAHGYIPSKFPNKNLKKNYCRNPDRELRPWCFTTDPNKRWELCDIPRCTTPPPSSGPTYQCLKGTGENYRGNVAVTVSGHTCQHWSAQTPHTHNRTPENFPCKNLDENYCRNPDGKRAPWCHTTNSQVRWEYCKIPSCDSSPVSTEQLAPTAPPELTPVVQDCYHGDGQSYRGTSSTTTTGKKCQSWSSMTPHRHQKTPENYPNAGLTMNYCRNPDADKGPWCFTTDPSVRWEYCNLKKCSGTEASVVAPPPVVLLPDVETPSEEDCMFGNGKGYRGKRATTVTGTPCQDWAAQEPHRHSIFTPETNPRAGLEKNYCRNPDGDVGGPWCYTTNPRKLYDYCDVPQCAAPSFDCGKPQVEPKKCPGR
Chain of Plasminogen (P00747 581-810 limits assumed): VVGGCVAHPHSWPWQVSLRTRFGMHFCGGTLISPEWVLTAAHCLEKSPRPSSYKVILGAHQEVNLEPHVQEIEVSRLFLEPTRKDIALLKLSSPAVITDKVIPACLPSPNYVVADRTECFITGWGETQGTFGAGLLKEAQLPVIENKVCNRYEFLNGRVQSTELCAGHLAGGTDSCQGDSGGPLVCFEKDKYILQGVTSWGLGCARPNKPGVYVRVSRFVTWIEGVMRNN
Chain of Coagulation factor X (P00742 41-179 limits assumed): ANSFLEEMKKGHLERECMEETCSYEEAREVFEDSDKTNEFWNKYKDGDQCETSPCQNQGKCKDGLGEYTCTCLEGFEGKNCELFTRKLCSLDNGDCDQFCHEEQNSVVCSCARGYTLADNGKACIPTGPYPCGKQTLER
Chain of Coagulation factor X (P00742 235-488 limits assumed): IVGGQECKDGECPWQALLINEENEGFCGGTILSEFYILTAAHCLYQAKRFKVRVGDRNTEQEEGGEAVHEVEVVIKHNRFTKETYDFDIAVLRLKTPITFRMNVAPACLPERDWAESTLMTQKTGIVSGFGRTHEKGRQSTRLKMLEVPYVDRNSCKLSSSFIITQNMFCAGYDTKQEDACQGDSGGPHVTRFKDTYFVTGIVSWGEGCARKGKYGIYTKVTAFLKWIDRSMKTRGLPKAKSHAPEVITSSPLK
Chain of Coagulation factor XI (P03951 19-387 limits assumed): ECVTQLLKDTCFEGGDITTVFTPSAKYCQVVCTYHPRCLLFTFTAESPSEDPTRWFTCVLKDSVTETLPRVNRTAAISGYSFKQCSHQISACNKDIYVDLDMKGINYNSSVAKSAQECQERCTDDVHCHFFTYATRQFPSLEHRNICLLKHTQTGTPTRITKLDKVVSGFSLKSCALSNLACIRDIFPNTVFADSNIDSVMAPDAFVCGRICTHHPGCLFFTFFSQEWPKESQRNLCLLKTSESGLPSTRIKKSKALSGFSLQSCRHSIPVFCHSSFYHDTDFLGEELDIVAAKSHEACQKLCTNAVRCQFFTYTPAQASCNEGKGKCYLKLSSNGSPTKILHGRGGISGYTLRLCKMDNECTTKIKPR
Chain of Coagulation factor XI (P03951 388-625 limits assumed): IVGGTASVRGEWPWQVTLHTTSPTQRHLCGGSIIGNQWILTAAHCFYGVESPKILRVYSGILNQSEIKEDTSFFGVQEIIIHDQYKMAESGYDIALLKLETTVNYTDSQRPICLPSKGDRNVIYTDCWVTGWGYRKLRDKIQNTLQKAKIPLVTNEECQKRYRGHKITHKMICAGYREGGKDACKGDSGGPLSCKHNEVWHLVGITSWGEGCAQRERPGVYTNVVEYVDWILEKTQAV

IC50 (Neutrophil elastase): 230 nM
Molecule: O=c1c(OS(=O)(=O)O)c(-c2ccc(OS(=O)(=O)O)c(OS(=O)(=O)O)c2)oc2cc(OS(=O)(=O)O)cc(OCc3ccc(COc4cc(OS(=O)(=O)O)cc5oc(-c6ccc(OS(=O)(=O)O)c(OS(=O)(=O)O)c6)c(OS(=O)(=O)O)c(=O)c45)cc3)c12

2aPTT (Plasma [1]): 49 µM
2PT (Plasma [2]): 152 µM
inhibition [3]: Active
IC50 (Neutrophil elastase): 40 nM
Molecule: O=C(OC[C@H]1O[C@@H](OC(=O)c2cc(OS(=O)(=O)[O-])c(O)c(OS(=O)(=O)[O-])c2)[C@H](OC(=O)c2cc(OS(=O)(=O)[O-])c(O)c(OS(=O)(=O)[O-])c2)[C@@H](OC(=O)c2cc(OS(=O)(=O)[O-])c(O)c(OS(=O)(=O)[O-])c2)[C@@H]1OC(=O)c1cc(OS(=O)(=O)[O-])c(O)c(OS(=O)(=O)[O-])c1)c1cc(OS(=O)(=O)[O-])c(O)c(OS(=O)(=O)[O-])c1.[Na+].[Na+].[Na+].[Na+].[Na+].[Na+].[Na+].[Na+].[Na+].[Na+] [sulfated pentagalloylglucoside]

IC50 (Neutrophil elastase): 140 nM
Molecule: O=c1c(OS(=O)(=O)O)c(-c2ccc(OS(=O)(=O)O)c(OS(=O)(=O)O)c2)oc2cc(OS(=O)(=O)O)cc(OCCOc3cc(-c4oc5cc(OS(=O)(=O)O)cc(OCCOc6cc(OS(=O)(=O)O)cc7oc(-c8ccc(OS(=O)(=O)O)c(OS(=O)(=O)O)c8)c(OS(=O)(=O)O)c(=O)c67)c5c(=O)c4OS(=O)(=O)O)ccc3OS(=O)(=O)O)c12

IC50 (Neutrophil elastase): 157000 nM
Molecule: O=c1cc(-c2ccc(OS(=O)(=O)O)cc2)oc2cc(OS(=O)(=O)O)cc(OCc3cccc(COc4cc(OS(=O)(=O)O)cc5oc(-c6ccc(OS(=O)(=O)O)cc6)cc(=O)c45)c3)c12

inhibition [5]: 100%
inhibition (INH) (Plasminogen): Active
IC50 (Cathepsin G): 1100 nM
inhibition [6]: inactive
Ratio IC50 (Homo sapiens [7]): > 50
inhibition (INH) (Coagulation factor XI): Active
fold change (FC) [8]: 2.5
inhibition [9]: inactive
Ratio IC50 (Homo sapiens [10]): > 50
IC50 (Myeloblastin): 54000 nM
Ratio IC50 (Homo sapiens [11]): 28
inhibition (INH) (Prothrombin): Active
inhibition [12]: Active
Ratio IC50 (Homo sapiens [13]): > 50
fold change (FC) [14]: 3
solubility [16]: > 10000 µg/mL
inhibition [3]: Active
inhibition (INH) (Coagulation factor X): Active
inhibition [17]: Dose-dependent effect
IC50 (Neutrophil elastase): 690 nM
Molecule: O=c1cc(-c2ccc(OS(=O)(=O)[O-])cc2)oc2cc(OS(=O)(=O)[O-])cc(OCc3cccc(COc4cc(OS(=O)(=O)[O-])cc5oc(-c6ccc(OS(=O)(=O)[O-])cc6)cc(=O)c45)n3)c12.[Na+].[Na+].[Na+].[Na+]
Activity (Plasma [4]): Non-Toxic
Activity (Plasma [15]): Non-Toxic

B1: Neutrophil elastase (Homo sapiens), P08246 (protein)
chain: T1 sequence (P08246 whole entry)
Km [18]: 1670 µM
Km [19]: 908 µM
Vmax [20]: 38.6 mAU/min
Km [21]: 1220 µM
Vmax [22]: 19 mAU/min
Vmax [23]: 15.3 mAU/min
Km [24]: 788 µM
Vmax [25]: 30.3 mAU/min
